Assay results from ChEMBL document CHEMBL1782040, “Exceptionally fast uptake and metabolism of cyanidin 3-glucoside by rat kidneys and liver” (J Nat Prod, 2011).

Legend:
[1] = tested on: Nucleic Acid; assay: Ratio of drug uptake in bile to liver in Wistar rat at 0.67 umol, iv after 15 mins by mass spectrometry analysis; format: ADME, organism-based; details: in vivo, 0.25 h
[2] = Drug uptake in Wistar rat kidney at 0.67 umol, iv after 15 mins by mass spectrometry analysis; format: ADME, organism-based; details: read-out: Drug uptake
Procedure, shortened: (§1)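 Cyanidin 3-glucoside in saline was given as one iliac-vein injection (0.67 μmol) to fasting, anaesthetized rats, which were killed at 15 s, 1, 5 or 15 min. Kidneys were homogenized, extracted in methanol, cleaned up by SPE and analysed by LC-MS/MS.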

[3] = tested on: Nucleic Acid; assay: Ratio of drug uptake in urine to kidney in Wistar rat at 0.67 umol, iv after 15 mins by mass spectrometry analysis; format: ADME, organism-based; details: in vivo, 0.25 h
Procedure, shortened: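 Fasting anaesthetized rats got 0.67 μmol anthocyanin in saline into the iliac vein (about 76 μM in plasma) and were killed at 15 min. Urine (volume measured) and kidneys (2.4 g assumed) were extracted in methanol and cleaned by SPE. Analytes were quantified by LC-tandem MS, corrected for recovery from spiked matrices, n = 9 rats.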

[4] = tested on: Liver; assay: Metabolic stability in Wistar rat assessed as parent compound level in liver at 0.67 umol, iv after 1 min by mass spectrometry analysis; format: ADME, organism-based; details: in vivo
Procedure, shortened: (§2)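 Fasted, anaesthetized rats received the anthocyanin in saline as a 0.67 μmol iliac-vein bolus (76 μM in plasma). They were sacrificed at 15 s, 1, 5 or 15 min, and plasma, kidneys, liver, urine and bile were collected. Anthocyanins were methanol-extracted, SPE-cleaned and quantified by MS (tandem MS for trace metabolites), then corrected for recovery measured on spiked blood, homogenates and urine. Amounts assume 8.8 mL plasma, 2.4 g kidney and 7.0 g liver, with urine and bile volumes measured.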

[5] = Elimination rate constant in Wistar rat plasma at 0.67 umol, iv; format: ADME, cell-free
Procedure, shortened: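 Rats received a 0.67 μmol iliac-vein bolus in saline under anaesthesia. Plasma amounts (nmol) at 15 s, 1, 5 and 15 min were obtained by recovery-corrected MS and fitted to y = y0 + a·e^(−kt). k is the first-order elimination constant, y0 the steady-state amount, and a the extrapolated t0 amount minus y0.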

[6] = tested on: Nucleic Acid; assay: Ratio of drug uptake in kidney to liver in Wistar rat assessed as cyanidin 3-glucoside level at 0.67 umol, iv after 15 mins by mass spectrometry analysis; details: in vivo, 0.25 h
[7] = tested on: Liver; assay: Drug uptake in Wistar rat liver assessed by assuming liver mass was 7 grams at 0.67 umol, iv after 15 mins by mass spectrometry analysis; format: ADME, organism-based; details: in vivo, 0.25 h; procedure, shortened: as §2
[8] = tested on: Kidney; assay: Drug uptake in Wistar rat kidney assessed by assuming kidney mass was 2.4 gram at 0.67 umol, iv after 15 mins by mass spectrometry analysis; format: ADME, organism-based; details: in vivo, 0.25 h; procedure, shortened: as §1
[9] = Drug uptake in Wistar rat liver at 0.67 umol, iv after 5 mins by mass spectrometry analysis; format: ADME, organism-based; details: read-out: Drug uptake; procedure, shortened: as §2
[10] = tested on: Kidney; assay: Drug uptake in Wistar rat kidney assessed by assuming kidney mass was 2.4 gram at 0.67 umol, iv after 1 min by mass spectrometry analysis; format: ADME, organism-based; details: in vivo; procedure, shortened: as §1
[11] = Drug excretion in Wistar rat urine at 0.67 umol, iv after 15 mins by mass spectrometry analysis; format: ADME, organism-based; details: read-out: Activity
Procedure, shortened: (§3)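 Cyanidin 3-glucoside in saline was injected into the iliac vein of fasting, anaesthetized rats (0.67 μmol; 76 μM in plasma). Urine and bile were collected to 15 min, and their volumes were measured. Anthocyanin levels were measured by LC-MS and corrected for recovery from spiked standards. Amounts are given per collected volume (n = 9 urine, n = 4 bile).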

[12] = Drug uptake in Wistar rat liver at 0.67 umol, iv after 0.25 mins by mass spectrometry analysis; format: ADME, organism-based; details: read-out: Drug uptake; procedure, shortened: as §2
[13] = Drug uptake in Wistar rat plasma at 0.67 umol, iv after 1 min by mass spectrometry analysis; format: ADME, organism-based; procedure, shortened: as §2
[14] = Drug uptake in Wistar rat plasma at 0.67 umol, iv after 0.25 mins by mass spectrometry analysis; format: ADME, organism-based; procedure, shortened: as §2
[15] = tested on: Kidney; assay: Metabolic stability in Wistar rat assessed as parent compound level in kidney at 0.67 umol, iv after 1 min by mass spectrometry analysis; format: ADME, organism-based; details: in vivo; procedure, shortened: as §2
[16] = Drug uptake in Wistar rat urine assessed by assuming plasma volume was 8.8 mL at 0.67 umol, iv after 15 mins by mass spectrometry analysis; format: ADME, organism-based; details: in vivo, 0.25 h; procedure, shortened: as §2
[17] = tested on: Kidney; assay: Metabolic stability in Wistar rat assessed as parent compound level in kidney at 0.67 umol, iv after 0.25 mins by mass spectrometry analysis; format: ADME, organism-based; details: in vivo, 15 s; procedure, shortened: as §2
[18] = tested on: Liver; assay: Drug uptake in Wistar rat liver assessed by assuming liver mass was 7 grams at 0.67 umol, iv after 1 min by mass spectrometry analysis; format: ADME, organism-based; details: in vivo; procedure, shortened: as §2
[19] = Drug excretion in Wistar rat bile at 0.67 umol, iv after 15 mins by mass spectrometry analysis; format: ADME, organism-based; details: read-out: Activity; procedure, shortened: as §3
[20] = Drug uptake in Wistar rat urine at 0.67 umol, iv after 15 mins by mass spectrometry analysis; format: ADME, organism-based; details: read-out: Drug uptake; procedure, shortened: as §2
[21] = tested on: Kidney; assay: Metabolic stability in Wistar rat assessed as parent compound level in kidney at 0.67 umol, iv after 5 mins by mass spectrometry analysis; format: ADME, organism-based; details: in vivo; procedure, shortened: as §2
[22] = tested on: Liver; assay: Drug uptake in Wistar rat liver assessed by assuming liver mass was 7 grams at 0.67 umol, iv after 0.25 mins by mass spectrometry analysis; format: ADME, organism-based; details: in vivo, 15 s
Procedure, shortened: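 Fasting, anaesthetized rats received cyanidin 3-glucoside in saline into the iliac vein (0.67 μmol) and were killed at 15 s, 1, 5 or 15 min. Liver homogenates were methanol-extracted, cleaned up by SPE and quantified by LC-MS/MS.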

[23] = Drug uptake in Wistar rat plasma at 0.67 umol, iv after 15 mins by mass spectrometry analysis; format: ADME, organism-based; procedure, shortened: as §2
[24] = tested on: Kidney; assay: Metabolic stability in Wistar rat assessed as parent compound level in kidney at 0.67 umol, iv after 15 mins by mass spectrometry analysis; format: ADME, organism-based; details: in vivo, 0.25 h; procedure, shortened: as §2
[25] = tested on: Kidney; assay: Drug uptake in Wistar rat kidney assessed by assuming kidney mass was 2.4 gram at 0.67 umol, iv after 0.25 mins by mass spectrometry analysis; format: ADME, organism-based; details: in vivo, 15 s; procedure, shortened: as §1
[26] = Drug uptake in Wistar rat kidney at 0.67 umol, iv after 1 min by mass spectrometry analysis; format: ADME, organism-based; details: read-out: Drug uptake; procedure, shortened: as §1
[27] = tested on: Liver; assay: Drug uptake in Wistar rat liver assessed by assuming liver mass was 7 grams at 0.67 umol, iv after 5 mins by mass spectrometry analysis; format: ADME, organism-based; details: in vivo; procedure, shortened: as §2
[28] = Drug uptake in Wistar rat kidney at 0.67 umol, iv after 0.25 mins by mass spectrometry analysis; format: ADME, organism-based; details: read-out: Drug uptake; procedure, shortened: as §1
[29] = tested on: Liver; assay: Metabolic stability in Wistar rat assessed as parent compound level in liver at 0.67 umol, iv after 15 mins by mass spectrometry analysis; format: ADME, organism-based; details: in vivo, 0.25 h; procedure, shortened: as §2
[30] = Drug uptake in Wistar rat bile assessed by assuming plasma volume was 8.8 mL at 0.67 umol, iv after 15 mins by mass spectrometry analysis; format: ADME, organism-based; details: in vivo, 0.25 h
[31] = Drug uptake in Wistar rat bile at 0.67 umol, iv after 15 mins by mass spectrometry analysis; format: ADME, organism-based; details: read-out: Drug uptake; procedure, shortened: as §3
[32] = tested on: Kidney; assay: Drug uptake in Wistar rat kidney assessed by assuming kidney mass was 2.4 gram at 0.67 umol, iv after 5 mins by mass spectrometry analysis; format: ADME, organism-based; details: in vivo; procedure, shortened: as §1
[33] = tested on: Nucleic Acid; assay: Ratio of drug uptake in kidney to liver in Wistar rat assessed as level at 0.67 umol, iv by mass spectrometry analysis; details: in vivo
[34] = tested on: Plasma; assay: Metabolic stability in Wistar rat assessed as parent compound level in plasma at 0.67 umol, iv after 5 mins by mass spectrometry analysis; format: ADME, organism-based; details: in vivo; procedure, shortened: as §2
[35] = Metabolic stability in Wistar rat assessed as parent compound level in urine at 0.67 umol, iv after 15 mins by mass spectrometry analysis; format: ADME, organism-based; details: in vivo, 0.25 h; procedure, shortened: as §2
[36] = Metabolic stability in Wistar rat assessed as parent compound level in bile at 0.67 umol, iv after 15 mins by mass spectrometry analysis; format: ADME, organism-based; details: in vivo, 0.25 h; procedure, shortened: as §2
[37] = Drug uptake in Wistar rat plasma at 0.67 umol, iv after 5 mins by mass spectrometry analysis; format: ADME, organism-based; procedure, shortened: as §2
[38] = Drug uptake in Wistar rat liver at 0.67 umol, iv after 1 min by mass spectrometry analysis; format: ADME, organism-based; details: read-out: Drug uptake; procedure, shortened: as §2
[39] = tested on: Plasma; assay: Metabolic stability in Wistar rat assessed as parent compound level in plasma at 0.67 umol, iv after 15 mins by mass spectrometry analysis; format: ADME, organism-based; details: in vivo, 0.25 h; procedure, shortened: as §2
[40] = Drug uptake in Wistar rat liver at 0.67 umol, iv after 15 mins by mass spectrometry analysis; format: ADME, organism-based; details: read-out: Drug uptake; procedure, shortened: as §2
[41] = Drug uptake in Wistar rat kidney at 0.67 umol, iv after 5 mins by mass spectrometry analysis; format: ADME, organism-based; details: read-out: Drug uptake; procedure, shortened: as §1
[42] = tested on: Plasma; assay: Metabolic stability in Wistar rat assessed as parent compound level in plasma at 0.67 umol, iv after 1 min by mass spectrometry analysis; format: ADME, organism-based; details: in vivo; procedure, shortened: as §2
[43] = tested on: Liver; assay: Metabolic stability in Wistar rat assessed as parent compound level in liver at 0.67 umol, iv after 5 mins by mass spectrometry analysis; format: ADME, organism-based; details: in vivo; procedure, shortened: as §2
[44] = tested on: Liver; assay: Metabolic stability in Wistar rat assessed as parent compound level in liver at 0.67 umol, iv after 0.25 mins by mass spectrometry analysis; format: ADME, organism-based; details: in vivo, 15 s; procedure, shortened: as §2
[45] = tested on: Plasma; assay: Metabolic stability in Wistar rat assessed as parent compound level in plasma at 0.67 umol, iv after 0.25 mins by mass spectrometry analysis; format: ADME, organism-based; details: in vivo, 15 s; procedure, shortened: as §2

## OC[C@H]1O[C@@H](Oc2cc3c(O)cc(O)cc3[o+]c2-c2ccc(O)c(O)c2)[C@H](O)[C@@H](O)[C@@H]1O [KUROMANIN]
[1]
  Ratio: 34.2
[2]
  concentration at 0.25 h: 4.4 µM
[3]
  Ratio: 71.9
[4]
  Stability: 84.4 nmol
[5]
  k el: 0.0317 s⁻¹
[6]
  Ratio: 37
[7]
  Drug uptake: 0.4 nmol
[8]
  Drug uptake: 10.6 nmol
[9]
  concentration at 5 min: 0.02 µM
[10]
  Drug uptake: 29.8 nmol
[11]
  dose excreted at 0.25 h: 6.2%
[12]
  concentration at 15 s: 0.4 µM
[13]
  concentration at 1 min: 5.7 µM
[14]
  concentration at 15 s: 18.2 µM
[15]
  Stability: 130.8 nmol
[16]
  Drug uptake: 41.3 nmol
[17]
  Stability: 73.1 nmol
[18]
  Drug uptake: 2.5 nmol
[19]
  dose excreted at 0.25 h: < 0.1%
[20]
  concentration at 0.25 h: 317 µM
[21]
  Stability: 52 nmol
[22]
  Drug uptake: 2.5 nmol
[23]
  concentration at 0.25 h: 1.6 µM
[24]
  Stability: 62.7 nmol
[25]
  Drug uptake: 27.1 nmol
[26]
  concentration at 1 min: 12.4 µM
[27]
  Drug uptake: 0.1 nmol
[28]
  concentration at 15 s: 11.3 µM
[29]
  Stability: 32.3 nmol
[30]
  Drug uptake: 0.4 nmol
[31]
  concentration at 0.25 h: 2.3 µM
[32]
  Drug uptake: 10.7 nmol
[33]
  Ratio: 12
[34]
  Stability: 17.2 nmol
[35]
  Stability: 141 nmol
[36]
  Stability: 58.9 nmol
[37]
  concentration at 5 min: 1.6 µM
[38]
  concentration at 1 min: 0.4 µM
[39]
  Stability: 19.7 nmol
[40]
  concentration at 0.25 h: 0.1 µM
[41]
  concentration at 5 min: 4.5 µM
[42]
  Stability: 55.8 nmol
[43]
  Stability: 34.6 nmol
[44]
  Stability: 43.6 nmol
[45]
  Stability: 171.2 nmol
